Sampled rows, rich in hits. Any-hit rate of the full collection: about 3.5%.
esBAF inh – Bmi1 luciferase reporter increase in mESCs, primary screen, esBAF inhibitor project, mouse ES cells, Bmi1 luciferase knock-in, single point. 24 h; 100% = twice the neutral-well signal. reporter increase, % at 12.5 µM. 350,000 compounds, 2% hits. AID 602393, 2012; in the data active means activation above about 40%; inconclusive means no clear call, values can overlap the other calls;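 further: 0% = median of the plate's neutral control wells and 100% = double that signal; a rise in the Bmi1 reporter signal indicates esBAF inhibition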
MITF TRPM1 HTS – activators of MITF-driven TRPM1 promoter reporter, primary screen, cell-based, SK-MEL-5, luciferase, single point | AID 588334, 2011 | SK-MEL-5 TRPM1-promoter luciferase, 24 h; % of positive control, neutral wells = 0 | 300,000 compounds, 0.75% hits | activation, % at 12.5 µM;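 active means mean activation of at least 80% with every replicate also reaching 80%; inconclusive means mean reaches 80% but some replicate falls short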;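 further: 0% = neutral control wells and 100% = parthenolide positive control wells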
HIV Env fusion – inhibitors of HIV-1 Env-driven cell-cell fusion, primary screen, HeLa-JRFL effector, CEM21 target cells, luciferase; inhibition, % at 12.3 µM; 360,000 compounds, 1.1% hits;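 active means mean replicate inhibition score of at least 50 and every replicate individually at or above 50; inconclusive means only one of the two criteria met; inactive means mean below 50 and not all replicates reaching 50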;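 further: 0% = plate neutral controls and 100% = maraviroc near 300 nM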
ERAP1 HTS inh – human ERAP1 aminopeptidase inhibitors, primary screen, biochemical, single point, plate reader; 340,000 compounds, 0.15% hits; AID 652197, 2013; inhibition, % at 10.7 µM; recombinant ERAP1, Leu-AMC fluorescence, 60 min;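 active means mean replicate inhibition of at least 30%, or all replicates individually reaching that 30% level; inactive means mean below 30% and not every replicate reaching it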;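 further: 0% = neutral control wells and 100% = L-leucinethiol positive control wells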
Target sequence (Q9NZ08 whole entry, looked up): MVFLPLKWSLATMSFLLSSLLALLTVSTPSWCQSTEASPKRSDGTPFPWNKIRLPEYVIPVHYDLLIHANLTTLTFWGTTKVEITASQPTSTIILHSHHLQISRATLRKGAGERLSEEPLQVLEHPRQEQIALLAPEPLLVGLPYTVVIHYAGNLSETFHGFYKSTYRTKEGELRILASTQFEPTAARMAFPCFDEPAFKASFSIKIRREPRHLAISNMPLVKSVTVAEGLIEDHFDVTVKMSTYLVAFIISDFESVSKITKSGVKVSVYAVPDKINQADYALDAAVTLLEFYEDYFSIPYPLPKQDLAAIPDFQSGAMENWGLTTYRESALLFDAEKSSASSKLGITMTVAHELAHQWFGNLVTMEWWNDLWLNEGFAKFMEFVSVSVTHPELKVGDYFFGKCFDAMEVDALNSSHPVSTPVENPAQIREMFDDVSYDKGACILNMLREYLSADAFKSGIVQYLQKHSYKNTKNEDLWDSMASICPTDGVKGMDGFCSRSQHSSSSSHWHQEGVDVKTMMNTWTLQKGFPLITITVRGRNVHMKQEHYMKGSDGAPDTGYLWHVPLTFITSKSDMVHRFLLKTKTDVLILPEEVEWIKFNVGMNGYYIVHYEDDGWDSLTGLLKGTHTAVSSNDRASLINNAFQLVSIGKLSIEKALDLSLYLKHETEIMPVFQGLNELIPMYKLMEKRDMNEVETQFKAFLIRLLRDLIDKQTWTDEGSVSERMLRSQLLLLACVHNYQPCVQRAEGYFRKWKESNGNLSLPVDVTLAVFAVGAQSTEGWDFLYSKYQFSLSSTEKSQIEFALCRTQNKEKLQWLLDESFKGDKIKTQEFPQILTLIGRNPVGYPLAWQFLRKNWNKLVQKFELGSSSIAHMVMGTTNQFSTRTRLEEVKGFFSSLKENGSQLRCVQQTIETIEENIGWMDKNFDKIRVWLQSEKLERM
Cneo AK release – Cryptococcus neoformans cell lysis inducers, primary screen, AK release luminescence, single concentration; C. neoformans lysis, adenylate kinase release luminescence, 4 h; normalised: neutral wells 0, clomiphene wells 100; lysis activity, % at 15 µM; 360,000 compounds, 0.2% hits;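 active means mean lysis activity across replicates of at least 80%, whatever share of replicates individually reach that level; inactive means mean lysis activity below 80%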
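Material – Cryptococcus neoformans yeast cells · Quantity – 5 × 10^6 yeast cells/mL · Buffer or medium – YPD medium · Compound – single dose · Timing – 4 h static compound exposure, 37 °C, read 1 h post-reagent · Signal – adenylate kinase release luminescence · Read-out basis – lysis from increased AK signal · Benchmarks – Clomiphene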
Wnt bcat act – Wnt/beta-catenin pathway activators, primary screen, cell-based, plate reader, single point. Wnt/beta-catenin reporter cell assay, activator. 300,000 compounds, 1.2% hits. AID 743398, 2014. activation, % at 9.35 µM; in the data active means activation above about 30%, passing the limit was not always enough; inconclusive means no clear call, values can overlap the other calls;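 further: 0% = neutral control wells and 100% = positive control wells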
Active calls of the source: *; ? = inconclusive; nt = not tested or not shown; [ ] = dose if it differs, or a comment.

SMILES	esBAF inh	MITF TRPM1 HTS	HIV Env fusion	ERAP1 HTS inh	Cneo AK release	Wnt bcat act
O=C(Nc1cccc(Cl)c1)c1cnn2cccnc12	39	89*	-162	nt	-10	nt
O=C(C[C@H]1C[C@@H]2c3cc(NC(=O)NC4CCCC4)ccc3O[C@@H]2[C@H](CO)O1)NCc1cccc(F)c1	-4	nt	36[16.7 µM]	1	3	nt
CC(C)NC(=O)N(C)C[C@@H]1Oc2ncc(-c3cccc(F)c3)cc2C(=O)N([C@H](C)CO)C[C@@H]1C	1	nt	-8[16.7 µM]	-4	-1	nt
OC[C@H]1[C@@H](c2ccc(-c3cccnc3)cc2)[C@H]2CN(CC3CC3)CCCCN21	0	nt	nt	nt	-2	nt
Cc1ccc(-c2nc3[nH]c(=O)cc(NC(=O)C(C)C)n3n2)cc1	-6	-3	1	nt	-3	7
Cc1ccc(-c2cc(C(=O)Nc3cc(C)ccc3C)[nH]n2)c(O)c1	31	37	-28	nt	-2	17
O=C(c1cc2ccccc2oc1=O)N(Cc1ccc(F)cc1)C1CCS(=O)(=O)C1 (stereo unspecified)	?	nt	-17	-2	4	-6
CCC(=O)N(CC)C[C@@H]1[C@@H](c2ccc(-c3cccnc3)cc2)[C@H](CO)N1C(C)=O	0	nt	nt	1	2	nt
COc1ccc2c3c([nH]c2c1)[C@@H](CO)N(Cc1ccncc1)CC31CCN(C(=O)c2cccnc2)CC1	nt	nt	15[16.7 µM]	-2	nt	nt
CCCOc1ncnc2c1[nH]c1ccccc12	25	nt	15	nt	-6	15
C[C@H]1CCCCO[C@H](CN(C)S(=O)(=O)c2ccc(Cl)cc2)[C@@H](C)CN([C@@H](C)CO)C(=O)c2cc(NS(=O)(=O)c3cccs3)ccc2O1	5	nt	-21[16.7 µM]	-2	89*	nt
C[C@H](CO)N1C[C@H](C)[C@H](CN(C)Cc2ccc(Cl)c(Cl)c2)Oc2c(NC(=O)Nc3ccccc3)cccc2C1=O	-4	nt	8[16.7 µM]	3	90*	nt
CC(NC(=O)c1cc(COc2cccc(C(F)(F)F)c2)on1)c1nccs1 (stereo unspecified)	61*	66	nt	-6	-4	13
O=C(Nc1ccccn1)c1ccc(Cl)c(S(=O)(=O)N2CCCCCC2)c1	83*	68	-15	-2	-1	-3
COCC(=O)Nc1ccc2c(c1)OC[C@H](C)N(C(=O)c1ccccc1)C[C@H](C)[C@H](OC)CN(C)C2=O	3	nt	nt	-4	6	nt
COc1ccccc1OCc1cc(C(=O)N2CC3C[C@@H]4CC2C[C@H](C3)C4)no1	63*	89*	-30	2	1	23
CC[C@@]12C(=O)N(c3cccc(Br)c3)C(=O)N1[C@H](c1ccc(Br)cc1)[C@@H]1C(=O)N(C(C)(C)C)C(=O)[C@@H]12	1	5	-11	nt	0	-2
CC(C)NC(=O)Nc1ccc2c(c1)CC(=O)N([C@@H](C)CO)C[C@@H](C)[C@@H](CN(C)S(=O)(=O)c1ccc(Cl)cc1)O2	-10	nt	nt	0	102*	nt
CCCOc1ccc(CSc2nc3ccccc3[nH]2)cc1	-1	30	-3	nt	nt	nt
Cc1cc(N2CCOCC2)ccc1/C=C1\NC(=O)N(CC(=O)Nc2ccc(F)cc2)C1=O	nt	33	-6	-4	nt	14
Nc1cc2c(cc1Cl)-c1ccccc1C2=NO	52*	55	nt	0	1	-3
Cc1nc(NC(=O)CCc2ccccc2)sc1C	57*	66	-19	3	3	5
COc1cc(/C=C2\SC(N)=NC2=O)cc(OC)c1	-15	4	59*	-3	-4	-2
COc1ccccc1NC(=O)N[C@H]1CC[C@H](CCNS(=O)(=O)c2ccccc2)O[C@@H]1CO	-1	nt	-19[16.7 µM]	nt	-12	nt
O=C(Nc1ccccc1Cl)c1ccc(C(=O)Nc2ccccc2Cl)cc1	nt	-6	-5	2	nt	-2
SMILES	esBAF inh	MITF TRPM1 HTS	HIV Env fusion	ERAP1 HTS inh	Cneo AK release	Wnt bcat act
O=C(NCC1CCCO1)C1CC(c2ccccc2Cl)=NO1 (stereo unspecified)	-7	12	-33	nt	3	nt
Nc1ccc2cc3[nH]c4cc(N)ccc4c3nc2c1	-81	-82	61*	-2	nt	5
Cc1ccc(NC(=O)c2c(O)c3ccccc3n(C)c2=O)nc1	48*	nt	-170	nt	-1	nt
O=C(c1cc(COc2ccc(-n3cncn3)cc2)on1)N1CCCC1	9	-4	-36	1	0	1
CCCCN1CCc2c([nH]c3ccccc23)C1=O	69*	75	nt	nt	-4	nt
Cc1ccc(Nc2ncc3c(n2)CC(c2ccco2)CC3=O)c(C)c1 (stereo unspecified)	54*	10	nt	nt	-9	-5
CCOC(=O)N1CCN(C(=O)c2oc3ccc(S(=O)(=O)N4CC(C)CC(C)C4)cc3c2C)CC1 (stereo unspecified)	4	nt	62*	nt	-1	nt
C[C@@H]1CN([C@H](C)CO)C(=O)c2ccccc2-c2ccccc2CO[C@@H]1CN(C)C(=O)Nc1ccc2c(c1)OCO2	11	nt	7[16.7 µM]	0	-2	nt
O=C(C[C@@H]1C[C@H]2c3cc(NC(=O)Nc4ccc(C(F)(F)F)cc4)ccc3O[C@H]2[C@H](CO)O1)NC1CCCCC1	18	nt	-8[16.7 µM]	-1	-1	nt
O=C(CSC1=NCCN1)Nc1cccc([N+](=O)[O-])c1	-4	-37	3	-1	6	41*
CCCCCCC(=O)c1c(C)[nH]c(C(=O)OCC)c1C	55*	nt	-49	nt	1	nt
Cc1noc(C)c1NC(=O)Nc1ccc2c(c1)C(=O)N([C@@H](C)CO)C[C@H](C)[C@@H](CN(C)S(=O)(=O)c1cn(C)cn1)OCCCC[C@H](C)O2	-1	nt	-8[16.7 µM]	0	0	nt
C#CCNC(=O)c1cc(-c2ccccc2)sc1N	nt	nt	-25	-1	nt	1
Cc1nn(C)c(C)c1/C=C/C(=O)c1ccc(Cl)cc1Cl	nt	-6	56*	-2	nt	4
COc1ccc(S(=O)(=O)N[C@@H]2C=C[C@H](CC(=O)N3CCc4ccccc4C3)O[C@H]2CO)cc1	-1	nt	-4[16.7 µM]	-3	11	nt
Cc1ccc(-n2c(-c3ccccc3)c[n+]3c2CCC3)cc1	nt	-26	62*	-4	nt	-1
COc1ccc(CN2[C@H](CO)[C@H]3c4ccccc4N(C(=O)CC(F)(F)F)C[C@H]32)cc1	-1	nt	nt	-1	1	nt
COCCNC(=O)C[C@H]1CC[C@@H](NC(=O)NC2CCCCC2)[C@H](CO)O1	1	nt	nt	2	-4	nt
O=C(O)C[C@H]1C=C[C@H](NC(=O)c2ccccc2F)[C@H](CO)O1	-3	nt	-3[16.7 µM]	nt	nt	nt
COC(=O)CCCCCCCCCC[N+]1(C)CCCCC1	-1	1	-15	nt	nt	nt
COc1ccccc1N=c1scc(-c2ccc3c(c2)NC(=O)CO3)n1CC1CCCO1 (stereo unspecified)	4	-6	nt	nt	-1	nt
C[C@H](CO)N1C[C@H](C)[C@H](CN(C)S(=O)(=O)c2ccc(F)cc2)Oc2ccc(NS(=O)(=O)c3ccc(F)cc3)cc2CC1=O	4	nt	3[16.7 µM]	0	0	nt
